# ChEMBL document CHEMBL1817614, “Inhibitory effects of chalcone glycosides isolated from Brassica rapa L. 'hidabeni' and their synthetic derivatives on LPS-induced NO production in microglia” (Bioorg Med Chem, 2011)
# Activity calls are given as the source filed them. The calls are words filed in the database; no cut-off is given here.
# Legend:
# HAPI [1] = assay: Antiinflammatory activity in rat HAPI cells assessed as inhibition of LPS-induced iNOS mRNA expression at 50 uM treated 30 mins before LPS challenge measured after 6 hrs by RT-PCR analysis; assay type: functional, cell-based
# In short: (§1)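 HAPI cells were seeded in 1% FCS DMEM and treated the next day. Compound (50 µM) was present 30 min before and during LPS (100 ng/mL) for 6 h. RT-PCR used GAPDH normalization. IFN-β ran 35 cycles with anneal at 54 °C; IL-1β ran 30 cycles with anneal at 58 °C. Data are % of LPS alone, mean SEM, n = 3.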
# HAPI [2] = assay: Antiinflammatory activity in rat HAPI cells assessed as inhibition of IFN-gamma-induced iNOS mRNA expression at 50 uM treated 30 mins before LPS challenge measured after 8 hrs by RT-PCR analysis; assay type: functional, cell-based
# In short: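 HAPI rat microglia were grown in DMEM with 10% heat-inactivated FCS at 37 °C. Compound (50 µM) was added 30 min before and kept during IFN-γ (100 ng/mL) for 8 h. Total RNA was taken for RT-PCR, gel densitometry and normalization to GAPDH. Data are % of IFN-γ alone, mean SEM, n = 3.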
# HAPI [3] = assay: Antiinflammatory activity in rat HAPI cells assessed as inhibition of LPS-induced nitric oxide production at 50 uM treated 30 mins before LPS challenge measured after 24 hrs by Griess method; assay type: functional, cell-based
# In short: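 About 1.0 × 10⁵ HAPI cells per well were seeded in 1% FCS DMEM. The next day, compound (50 µM) was present 30 min before and during LPS (100 ng/mL) for 24 h. Medium nitrite was read by Griess kit. Data are fold induction vs untreated cells, mean SD, n = 3 or 4.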
# HAPI [4] = assay: Inhibition of LPS-induced STAT1 phosphorylation in rat HAPI cell lysates at 50 uM treated 30 mins before LPS challenge measured after 3 hrs by immunoblot analysis
# HAPI [5] = assay: Inhibition of LPS-induced STAT1 nuclear translocation in rat HAPI cell nuclear extracts at 50 uM treated 30 mins before LPS challenge measured after 3 hrs by immunoblot analysis; assay type: cell-based
# In short: (§2)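 Compound (50 µM) or vehicle was given 30 min before LPS (100 ng/mL) for 3 h. Nuclear extracts were made by NP-40 lysis and 0.4 M NaCl HEPES pH 7.8 extraction. Extract (10 µg) was immunoblotted for NF-κB p65 or STAT1 (1:1,000), with ABC chemiluminescence detection. Blots shown represent three experiments.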
# HAPI [6] = assay: Inhibition of LPS-induced ERK phosphorylation in rat HAPI cell lysates at 50 uM treated 30 mins before LPS challenge measured after 1 hr by immunoblot analysis; assay type: cell-based
# In short: (§3)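 Compound (50 µM) or vehicle was given 30 min before LPS (100 ng/mL) for 1 h. Whole-cell lysates were made in Tris pH 7.4 Triton buffer with phosphatase inhibitors. Lysate (40 µg) was run on SDS-PAGE and immunoblotted with phospho-specific and total MAPK antibodies (1:1,000), biotin secondary/ABC and chemiluminescence. Blots shown represent three experiments.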
# HAPI [7] = assay: Inhibition of LPS-induced JNK phosphorylation in rat HAPI cell lysates at 50 uM treated 30 mins before LPS challenge measured after 1 hr by immunoblot analysis; assay type: cell-based; in short: as §3
# HAPI [8] = assay: Antiinflammatory activity in rat HAPI cells assessed as inhibition of LPS-induced IL1-beta mRNA expression at 50 uM treated 30 mins before LPS challenge measured after 6 hrs by RT-PCR analysis; assay type: functional, cell-based; in short: as §1
# HAPI [9] = assay: Antiinflammatory activity in rat HAPI cells assessed as inhibition of LPS-induced IFN-R mRNA expression at 50 uM treated 30 mins before LPS challenge measured after 6 hrs by RT-PCR analysis; assay type: functional, cell-based
# In short: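 Cells were seeded in 1% FCS DMEM and treated the next day. Compound (50 µM) was present 30 min before and during LPS (100 ng/mL) for 6 h. IFN-R RT-PCR ran 35 cycles with anneal at 55 °C and was normalized to GAPDH. Data are fold change vs untreated cells, mean SEM, n = 3.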
# HAPI [10] = assay: Inhibition of LPS-induced p38 phosphorylation in rat HAPI cell lysates at 50 uM treated 30 mins before LPS challenge measured after 1 hr by immunoblot analysis; assay type: cell-based; in short: as §3
# HAPI [11] = assay: Inhibition of LPS-induced NF-kappaB nuclear translocation in rat HAPI cell nuclear extracts at 50 uM treated 30 mins before LPS challenge measured after 3 hrs by immunoblot analysis; assay type: cell-based; in short: as §2
SMILES,inhibition (HAPI [1]),inhibition (HAPI [3]),also measured
COc1cc(C(=O)/C=C/c2ccccc2)ccc1O[C@@H]1O[C@H](CO)[C@@H](O)[C@H](O)[C@H]1O,Active,Active,inhibition (HAPI [2]): Active
COc1cc(C(=O)/C=C/c2ccc(O[C@@H]3O[C@H](CO)[C@@H](O)[C@H](O)[C@H]3O)cc2)ccc1O[C@@H]1O[C@H](CO)[C@@H](O)[C@H](O)[C@H]1O,Active,,
CC(=O)c1ccc(O[C@@H]2O[C@H](CO)[C@@H](O)[C@H](O)[C@H]2O)cc1,Active,,
COc1cc(C(=O)/C=C/c2ccc(O)cc2)ccc1O[C@@H]1O[C@H](CO)[C@@H](O)[C@H](O)[C@H]1O,Active,Active,
COc1cc(C(C)=O)cc(OC)c1O[C@@H]1O[C@H](CO)[C@@H](O)[C@H](O)[C@H]1O,Active,,
COc1ccc(/C=C/C(=O)c2ccc(O[C@@H]3O[C@H](CO)[C@@H](O)[C@H](O)[C@H]3O)c(OC)c2)cc1,Active,Active,inhibition (HAPI [4]): Active; inhibition (HAPI [5]): Active; inhibition (HAPI [6]): inactive; inhibition (HAPI [2]): Active; inhibition (HAPI [7]): inactive; inhibition (HAPI [8]): Active; inhibition (HAPI [9]): inactive; inhibition (HAPI [10]): inactive; inhibition (HAPI [11]): inactive
CC1=CC(=O)CC(C)(C)[C@@]1(O)/C=C/[C@H](C)O[C@@H]1O[C@H](CO)[C@@H](O)[C@H](O)[C@H]1O,Active,,
